Values after ≈ are worked out from the molar mass of the structure shown. Active and inactive are the calls of the source. No cut-off for these calls is given here.
Key:
[1] = biological target: T1, Fatty-acid amide hydrolase 1 (Mus musculus, UniProt O08914); assay: Inhibition of FAAH in mouse brain membranes using [14C]-AEA as substrate incubated for 15 mins by scintillation counting method; format: cell membranes
T1 sequence (O08914 whole entry): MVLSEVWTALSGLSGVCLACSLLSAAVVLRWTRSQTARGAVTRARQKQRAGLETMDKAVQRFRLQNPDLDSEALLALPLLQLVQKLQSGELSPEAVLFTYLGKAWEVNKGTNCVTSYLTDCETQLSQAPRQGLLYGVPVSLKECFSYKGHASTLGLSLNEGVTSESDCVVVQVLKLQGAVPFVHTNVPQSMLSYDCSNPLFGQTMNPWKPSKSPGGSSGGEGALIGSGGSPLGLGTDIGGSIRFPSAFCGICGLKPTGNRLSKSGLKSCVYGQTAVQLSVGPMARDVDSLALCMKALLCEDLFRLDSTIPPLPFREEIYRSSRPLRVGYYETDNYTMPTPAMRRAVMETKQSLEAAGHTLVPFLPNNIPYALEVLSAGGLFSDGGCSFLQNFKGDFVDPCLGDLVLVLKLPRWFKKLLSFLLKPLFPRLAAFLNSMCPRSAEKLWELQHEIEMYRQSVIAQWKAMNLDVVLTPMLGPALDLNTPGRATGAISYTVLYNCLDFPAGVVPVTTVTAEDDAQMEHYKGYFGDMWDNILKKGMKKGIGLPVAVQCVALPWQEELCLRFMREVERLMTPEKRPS

[2] = biological target: T1, Fatty-acid amide hydrolase 1; assay: Inhibition of FAAH in mouse brain membranes assessed as inhibitory constant using [14C]-AEA as substrate incubated for 15 mins by scintillation counting method; format: cell membranes
How it was run: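 Mouse brain incubated with 10 μM [¹⁴C]AEA at 37 °C for 15 min, pH 9.0, compound added to the medium. Stopped with chloroform/methanol 2:1; [¹⁴C]ethanolamine released into the aqueous phase measured. Mean of at least three experiments.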

D(2) dopamine receptor = D(2) dopamine receptor (Homo sapiens, UniProt P14416); assay: Displacement of [3H]-spiperone from human D2 receptor expressed in CHO cells co-expressing Galpha16 incubated for 120 mins by liquid scintillation counting method; format: cell-based
How it was run: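 Membranes from CHO cells expressing hD2 with Gα16; 2 μg protein/well, 0.08 nM [³H]-spiperone final, 23 °C for 120 min. Stopped by rapid filtration on PEI-soaked GF/B filters, bound radioactivity counted; Ki by Cheng-Prusoff; at least three experiments.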

D(3) dopamine receptor = D(3) dopamine receptor (Homo sapiens, UniProt P35462); assay: Displacement of [3H]-spiperone from human D3 receptor expressed in CHO cells co-expressing Galpha16 incubated for 120 mins by liquid scintillation counting method; format: cell-based
[3] = biological target: Voltage-gated inwardly rectifying potassium channel KCNH2 (Homo sapiens, UniProt Q12809); assay: Inhibition of human ERG expressed in HEK293 cells […] by patch clamp assay; format: cell-based
How it was run: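 HEK293 cells stably expressing hERG under a tetracycline-inducible promoter (10 μg/mL tetracycline for 24, 48 or 72 h). Automated patch clamp, tail current; 0.1, 1 and 10 μM in 0.1% DMSO after 3 min vehicle, 5 min exposure. Residual current vs vehicle gives % inhibition; IC50 estimated; at least two cells.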

[4] = biological target: Cannabinoid receptor 1 (Mus musculus) (UniProt P47746); assay: Displacement of [3H]CP55, 940 from mouse brain membrane CB1 receptor
How it was run: (§1)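 Mouse brain membrane fraction (18000×g pellet) in 50 mM Tris-HCl, 2 mM Tris-EDTA, 3 mM MgCl2, pH 7.4. Rapid filtration binding with the agonist [³H]CP55,940; nonspecific binding defined with 1 μM unlabelled agonist; compound added directly to the incubation.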

[5] = biological target: Cannabinoid receptor 2 (Mus musculus) (UniProt P47936); assay: Displacement of [3H]CP55, 940 from mouse brain membrane CB2 receptor; how it was run: as §1
[6] = biological target: T2, Monoglyceride lipase (Mus musculus) (UniProt O35678); assay: Inhibition of MAGL in mouse brain assessed as release of [3H]glycerol using [3H]-2-OG as substrate incubated for 30 mins by scintillation counting method; format: tissue-based
T2 sequence (whole entry): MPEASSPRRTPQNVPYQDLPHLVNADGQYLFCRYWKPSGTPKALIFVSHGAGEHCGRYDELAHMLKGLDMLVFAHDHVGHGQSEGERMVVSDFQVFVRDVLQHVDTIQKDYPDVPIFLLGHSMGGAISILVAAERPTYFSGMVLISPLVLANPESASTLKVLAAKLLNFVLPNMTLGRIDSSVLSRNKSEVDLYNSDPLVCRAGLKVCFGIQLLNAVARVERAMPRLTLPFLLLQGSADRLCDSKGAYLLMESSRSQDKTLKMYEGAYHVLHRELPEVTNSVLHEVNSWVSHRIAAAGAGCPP
How it was run: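 Mouse brain homogenised in 50 mM sodium phosphate pH 8.0 with 0.32 M sucrose, spun sequentially up to 100,000×g. Final supernatant incubated with 10 μM [³H]2-OG at 37 °C for 30 min; stopped with chloroform/methanol and aqueous [³H]glycerol scintillation-counted.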

[7] = Solubility of compound in DMSO at pH 3 incubated for […] by HPLC/UV/DAD analysis; format: physicochemical
How it was run: (§2)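 10 mM DMSO stock diluted to 250 μM (2.5% DMSO) in 50 mM acetic acid (pH 3.0) or 50 mM PBS (pH 7.4). Shaken 24 h at 25 °C, filtered, diluted 1:2 and quantified by HPLC-UV at 254 nm against a 250 μM standard; triplicate average.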

[8] = Solubility of compound in DMSO at pH 7.4 incubated for […] by HPLC/UV/DAD analysis; format: physicochemical; how it was run: as §2
[9] = Chemical stability of compound in DMSO assessed as remaining compound at pH 3 incubated for 24 hrs by HPLC/UV/DAD analysis; format: physicochemical; conditions: read-out: Stability
How it was run: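 Samples at 250 μM (2.5% DMSO) in 50 mM acetic acid, pH 3.0, held 24 h at 25 °C. HPLC/UV/DAD peak area at 254 nm after 24 h divided by area at T0 × 100; triplicate average.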

NIH3T3 = assay: Cytotoxicity against mouse NIH/3T3 cells assessed as cell viability incubated for 24 hrs by neutral red uptake based assay; conditions: NIH3T3, 24 h
How it was run: (§3)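 NIH3T3 or U-373-MG cells grown in DMEM with 10% FCS at 37 °C, 5% CO2; compound from DMSO stock diluted in complete medium, 4–100 μM, 24 h. Viability by Neutral Red Uptake (3 h NR loading, acetic acid/ethanol extraction, A540), normalised to % control; IC50 reported. Three experiments in six replicates, Student's t test.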

U373 MG = assay: Cytotoxicity against human U373MG cells assessed as cell viability incubated for 24 hrs by neutral red uptake based assay; parameters: species or system U-373MG ATCC; how it was run: as §3
[10] = Metabolic stability in rat liver microsomes assessed as apparent decay constant at 5 uM incubated for 60 mins by UV-Vis spectrophotometry; format: ADME, Microsome; conditions: 1 h
[11] = Metabolic stability in rat liver microsomes assessed as intrinsic clearance at 5 uM incubated for 60 mins by UV-Vis spectrophotometry; format: ADME, Microsome; conditions: read-out: CLH
[12] = Metabolic stability in rat liver microsomes assessed as half life at 5 uM incubated for 60 mins by UV-Vis spectrophotometry; format: ADME, Microsome
[13] = Metabolic stability in human liver microsomes assessed as apparent decay constant at 5 uM incubated for 60 mins by UV-Vis spectrophotometry; format: ADME, Microsome; conditions: 1 h
[14] = Metabolic stability in human liver microsomes assessed as intrinsic clearance at 5 uM incubated for 60 mins by UV-Vis spectrophotometry; format: ADME, Microsome; conditions: read-out: CLH
[15] = Metabolic stability in human liver microsomes assessed as half life at 5 uM incubated for 60 mins by UV-Vis spectrophotometry; format: ADME, Microsome
IMR-32 [16] = assay: Cytotoxicity against human IMR32 cells at 0.1 to 50 uM incubated for 24 hrs by LDH release assay; format: cell-based; conditions: imr-32, 24 h
How it was run: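 IMR 32 cells exposed 24 h to 0.1, 0.5, 1, 5, 10 and 50 μM; LDH release expressed as percent of maximal release from Triton X-100-treated cells (100%). Samples run at least in triplicate, mean ± SD.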

IMR-32 [17] = assay: Antiinflammatory activity in human IMR32 cells assessed as reduction in LPS-induced NF-kappaB-DNA binding at 0.5 and 1 uM preincubated for 24 hrs followed by LPS stimulation and measured after 30 mins by ELISA; format: functional, cell-based
How it was run: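 IMR 32 cells pre-treated 24 h at 0.5 and 1 μM, then challenged with 100 μg/mL LPS for 30 min; NF-κB p65 binding of nuclear extracts to the DNA consensus sequence measured. Mean ± SEM of 3 independent experiments.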

IMR-32 [18] = assay: Antiinflammatory activity in human IMR32 cells assessed as reduction in LPS-induced NF-kappaB-DNA binding at 0.5 and 1 uM preincubated for 24 hrs followed by LPS stimulation and measured after 30 mins by immunoblot analysis; format: functional, cell-based
[19] = Retention time of compound in human liver microsomes incubated for 30 mins by HPLC analysis; format: ADME, Microsome; conditions: 0.5 h

Sequence of D(2) dopamine receptor (P14416 whole entry): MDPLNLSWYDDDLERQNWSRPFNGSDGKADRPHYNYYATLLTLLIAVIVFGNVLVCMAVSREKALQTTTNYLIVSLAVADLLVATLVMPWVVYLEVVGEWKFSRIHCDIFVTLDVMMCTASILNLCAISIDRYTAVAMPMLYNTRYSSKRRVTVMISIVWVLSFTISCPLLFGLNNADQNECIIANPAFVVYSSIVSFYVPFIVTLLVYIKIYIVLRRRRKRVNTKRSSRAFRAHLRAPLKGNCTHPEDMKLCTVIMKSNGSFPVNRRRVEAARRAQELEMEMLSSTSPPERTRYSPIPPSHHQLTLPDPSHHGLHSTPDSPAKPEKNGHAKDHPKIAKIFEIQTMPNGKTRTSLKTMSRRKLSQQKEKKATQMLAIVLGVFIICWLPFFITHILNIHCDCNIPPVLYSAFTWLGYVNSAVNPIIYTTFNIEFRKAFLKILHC
Sequence of Voltage-gated inwardly rectifying potassium channel KCNH2 (Q12809 whole entry): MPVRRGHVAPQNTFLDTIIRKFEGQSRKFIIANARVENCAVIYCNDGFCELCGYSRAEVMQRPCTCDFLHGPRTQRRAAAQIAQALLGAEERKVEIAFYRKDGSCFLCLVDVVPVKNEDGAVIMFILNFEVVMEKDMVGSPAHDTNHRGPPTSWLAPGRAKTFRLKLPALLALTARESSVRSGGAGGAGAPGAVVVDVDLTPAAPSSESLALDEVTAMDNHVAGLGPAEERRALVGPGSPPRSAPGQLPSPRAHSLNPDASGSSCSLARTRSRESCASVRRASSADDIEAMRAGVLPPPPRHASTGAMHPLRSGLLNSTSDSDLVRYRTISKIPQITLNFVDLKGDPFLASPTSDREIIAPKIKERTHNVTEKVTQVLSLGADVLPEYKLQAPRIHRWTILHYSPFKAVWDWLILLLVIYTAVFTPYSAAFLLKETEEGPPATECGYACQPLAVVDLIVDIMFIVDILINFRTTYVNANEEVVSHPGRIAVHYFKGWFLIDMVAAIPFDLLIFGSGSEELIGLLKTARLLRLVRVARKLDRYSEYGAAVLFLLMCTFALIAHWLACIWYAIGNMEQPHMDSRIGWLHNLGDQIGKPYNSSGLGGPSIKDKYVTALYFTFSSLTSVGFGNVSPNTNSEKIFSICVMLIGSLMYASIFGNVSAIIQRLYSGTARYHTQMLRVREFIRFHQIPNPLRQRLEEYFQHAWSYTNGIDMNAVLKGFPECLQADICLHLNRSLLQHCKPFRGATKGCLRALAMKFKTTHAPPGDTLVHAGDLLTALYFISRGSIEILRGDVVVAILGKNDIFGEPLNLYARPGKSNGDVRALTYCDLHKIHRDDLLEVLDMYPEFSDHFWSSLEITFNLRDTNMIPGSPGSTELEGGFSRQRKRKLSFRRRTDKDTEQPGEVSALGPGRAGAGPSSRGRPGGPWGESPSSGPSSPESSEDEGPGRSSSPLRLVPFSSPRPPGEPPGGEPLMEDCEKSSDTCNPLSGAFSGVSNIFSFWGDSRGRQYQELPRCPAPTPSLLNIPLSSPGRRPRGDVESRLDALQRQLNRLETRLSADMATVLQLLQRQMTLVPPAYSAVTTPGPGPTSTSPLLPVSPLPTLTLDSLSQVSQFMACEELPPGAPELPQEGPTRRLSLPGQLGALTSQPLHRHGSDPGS
Sequence of D(3) dopamine receptor (P35462 whole entry): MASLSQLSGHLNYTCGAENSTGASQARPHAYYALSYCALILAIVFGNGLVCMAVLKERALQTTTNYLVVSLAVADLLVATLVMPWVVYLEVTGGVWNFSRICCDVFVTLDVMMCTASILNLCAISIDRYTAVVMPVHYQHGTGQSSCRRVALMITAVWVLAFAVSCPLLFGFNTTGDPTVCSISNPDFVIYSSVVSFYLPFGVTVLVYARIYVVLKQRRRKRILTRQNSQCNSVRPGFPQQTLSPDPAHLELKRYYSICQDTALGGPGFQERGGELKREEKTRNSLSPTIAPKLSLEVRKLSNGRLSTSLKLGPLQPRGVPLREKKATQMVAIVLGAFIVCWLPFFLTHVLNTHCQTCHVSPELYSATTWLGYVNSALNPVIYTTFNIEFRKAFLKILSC
Sequence of Cannabinoid receptor 1 (Mus musculus) (P47746 whole entry): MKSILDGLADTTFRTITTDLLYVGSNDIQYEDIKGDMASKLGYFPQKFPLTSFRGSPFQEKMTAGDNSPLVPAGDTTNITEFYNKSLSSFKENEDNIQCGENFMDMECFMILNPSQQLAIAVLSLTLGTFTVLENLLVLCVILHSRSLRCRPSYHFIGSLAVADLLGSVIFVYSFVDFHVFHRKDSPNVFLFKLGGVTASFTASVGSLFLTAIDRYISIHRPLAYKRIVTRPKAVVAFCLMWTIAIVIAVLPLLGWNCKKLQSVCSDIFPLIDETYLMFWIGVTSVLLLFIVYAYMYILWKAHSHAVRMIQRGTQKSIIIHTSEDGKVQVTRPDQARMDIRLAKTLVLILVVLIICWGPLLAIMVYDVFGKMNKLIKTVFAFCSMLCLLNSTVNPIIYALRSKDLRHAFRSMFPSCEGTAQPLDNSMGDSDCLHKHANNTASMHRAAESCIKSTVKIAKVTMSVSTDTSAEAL
Sequence of Cannabinoid receptor 2 (Mus musculus) (P47936 whole entry): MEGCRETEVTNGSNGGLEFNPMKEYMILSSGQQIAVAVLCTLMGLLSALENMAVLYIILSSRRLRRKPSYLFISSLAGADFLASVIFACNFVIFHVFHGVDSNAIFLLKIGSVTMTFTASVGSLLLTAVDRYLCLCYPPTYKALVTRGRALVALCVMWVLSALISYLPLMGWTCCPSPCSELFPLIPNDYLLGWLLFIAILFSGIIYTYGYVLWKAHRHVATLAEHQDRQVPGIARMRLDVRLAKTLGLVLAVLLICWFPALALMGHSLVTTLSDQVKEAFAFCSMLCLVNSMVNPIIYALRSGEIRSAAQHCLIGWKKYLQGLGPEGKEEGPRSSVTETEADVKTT

SMILES | IC50 [1] [nM] | Ki [2] [nM] | Ki (D(2) dopamine receptor) [nM] | Ki (D(3) dopamine receptor) [nM] | IC50 [3] [nM] | other results
Cc1cc(C(N)=O)c(-c2cccc(OC(=O)NCCCN3CCN(c4ccccc4)CC3)c2)o1 | 62 | 16 | 29 | 19 | 1100 | –
Cn1c(C(N)=O)ccc1-c1cccc(OC(=O)NCCN2CCN(c3ccccc3)CC2)c1 | 791 | 203 | 56 | 76 | 6400 | –
Cc1cc(C(N)=O)c(-c2cccc(OC(=O)NCCN3CCN(c4ccccc4)CC3)c2)o1 | 0.89 | 0.23 | 138 | 105 | < 100 | pIC50 ([3]; hek293): > 7; inhibition [4]: inactive; inhibition [5]: inactive; inhibition [6]: inactive; solubility [7]: 991 µM (≈ 444 µg/mL); solubility [8]: 2 µM (≈ 0.897 µg/mL); remaining at 24 h [9]: 99.9%; IC50 (NIH3T3): 68000 nM; IC50 (U373 MG): 23000 nM; K [10]: 0.03482 ×10⁻¹ /min; microsomal CLint at 5 µM [11]: 59.2 µL/min/mg; half-life at 5 µM [12]: 19.9 min; K [13]: 0.02842 ×10⁻¹ /min; microsomal CLint at 5 µM [14]: 47.4 µL/min/mg; half-life at 5 µM [15]: 24.4 min; Activity (IMR-32 [16]): Non-Toxic; Activity (IMR-32 [17]): Active; Activity (IMR-32 [18]): Active; Retention_time [19]: 9.004 min
NC(=O)c1cn(-c2cccc(OC(=O)NCCN3CCN(c4ccccc4)CC3)c2)nn1 | 757 | 194 | – | – | – | –
NC(=O)c1ccn(-c2cccc(OC(=O)NCCCN3CCN(c4ccccc4)CC3)c2)c1 | 94 | 25 | 66 | 34 | 3500 | –
Cc1cc(C(N)=O)c(-c2cccc(OC(=O)NCCN3CCN(c4ccccc4)CC3)c2)s1 | 26 | 6.88 | 214 | 148 | 280 | –
